Results from ChEMBL document CHEMBL5705890, “Antitumor activity of an allosteric inhibitor of centromere-associated protein-E” (Proc Natl Acad Sci U S A, 2010).

Tests used:
Centromere protein E = Centromere protein E (Canis lupus familiaris, UniProt A0A8P0P634); assay: Binding affinity to wild-type dog CENP-E assessed as inhibition constant
BE(2)-C = assay: Anticancer activity against human BE2C cells assessed as cell growth inhibition measured after 72 hrs by DAPI staining based analysis; type: functional
Method in brief: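 Cells were seeded and, after 24 h, DNA content was read as T0. Cells were then exposed to varying drug concentrations for a further 72 h (T72). Fixed cells were DAPI-stained and DNA content measured by automated imaging. T72 values were normalized to T0. GI50 is the concentration giving 50% growth inhibition between T0 and Ymax, obtained by curve fitting.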

[1] = Anticancer activity against human BM-1604 cells assessed as cell growth inhibition measured after 72 hrs by DAPI staining based analysis; type: functional
Method in brief: (§1)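 Cells were seeded, and DNA content at 24 h after seeding (T0) was read by imaging of fixed, DAPI-stained cells. Cells were then exposed to a range of drug concentrations for a further 72 h (T72) and DNA content was read again. T72 values were normalized to T0, and GI50 was taken from curve fits as the concentration giving 50% growth inhibition relative to T0 and Ymax.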

C3A = assay: Anticancer activity against human C3A cells assessed as cell growth inhibition measured after 72 hrs by DAPI staining based analysis; type: functional; method in brief: as §1
COLO-320-HSR = assay: Anticancer activity against human COLO 320HSR cells assessed as cell growth inhibition measured after 72 hrs by DAPI staining based analysis; type: functional; method in brief: as §1
COLO 320DM = assay: Anticancer activity against human COLO 320DM cells assessed as cell growth inhibition measured after 72 hrs by DAPI staining based analysis; type: functional; method in brief: as §1
CRO-AP2 = assay: Anticancer activity against human CRO-AP2 cells assessed as cell growth inhibition measured after 72 hrs by DAPI staining based analysis; type: functional
Method in brief: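 Cells seeded, DAPI-stained DNA content of fixed cells read by imaging 24 h after seeding (T0), and again after a further 72 h exposure to a range of drug concentrations (T72). T72 values were normalized to T0. Curve fits gave the concentration producing 50% growth inhibition relative to T0 and Ymax (GI50).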

J82 = assay: Anticancer activity against human J82 cells assessed as cell growth inhibition measured after 72 hrs by DAPI staining based analysis; type: functional
[2] = Anticancer activity against human KHOS-240S cells assessed as cell growth inhibition measured after 72 hrs by DAPI staining based analysis; type: functional
NCI-H187 = assay: Anticancer activity against human NCI-H187 cells assessed as cell growth inhibition measured after 72 hrs by DAPI staining based analysis; type: functional
NCI-H209 = assay: Anticancer activity against human NCI-H209 cells assessed as cell growth inhibition measured after 72 hrs by DAPI staining based analysis; type: functional
NCI-H2170 = assay: Anticancer activity against human NCI-H2170 cells assessed as cell growth inhibition measured after 72 hrs by DAPI staining based analysis; type: functional
OVCAR-8 = assay: Anticancer activity against human OVCAR-8 cells assessed as cell growth inhibition measured after 72 hrs by DAPI staining based analysis; type: functional
PC-3 = assay: Anticancer activity against human PC-3 cells assessed as cell growth inhibition measured after 72 hrs by DAPI staining based analysis; type: functional
RD = assay: Anticancer activity against human RD cells assessed as cell growth inhibition measured after 72 hrs by DAPI staining based analysis; type: functional
SCC-15 = assay: Anticancer activity against human SCC-15 cells assessed as cell growth inhibition measured after 72 hrs by DAPI staining based analysis; type: functional
SNB-19 = assay: Anticancer activity against human SNB-19 cells assessed as cell growth inhibition measured after 72 hrs by DAPI staining based analysis; type: functional
SNU-387 = assay: Anticancer activity against human SNU-387 cells assessed as cell growth inhibition measured after 72 hrs by DAPI staining based analysis; type: functional
ST486 = assay: Anticancer activity against human ST486 cells assessed as cell growth inhibition measured after 72 hrs by DAPI staining based analysis; type: functional
SW-403 = assay: Anticancer activity against human SW403 cells assessed as cell growth inhibition measured after 72 hrs by DAPI staining based analysis; type: functional
SW480 = assay: Anticancer activity against human SW480 cells assessed as cell growth inhibition measured after 72 hrs by DAPI staining based analysis; type: functional
[3] = Anticancer activity against human SW579 cells assessed as cell growth inhibition measured after 72 hrs by DAPI staining based analysis; type: functional
U2OS = assay: Anticancer activity against human U2OS cells assessed as cell growth inhibition measured after 72 hrs by DAPI staining based analysis; type: functional
UACC-257 = assay: Anticancer activity against human UACC-257 cells assessed as cell growth inhibition measured after 72 hrs by DAPI staining based analysis; type: functional
G-402 = assay: Anticancer activity against human G-402 cells assessed as cell doubling measured for 72 hrs by DAPI staining based analysis; type: functional
HCC1143 = assay: Anticancer activity against human HCC1143 cells assessed as cell doubling measured for 72 hrs by DAPI staining based analysis; type: functional
HeLa = assay: Anticancer activity against human HeLa cells assessed as cell doubling measured for 72 hrs by DAPI staining based analysis; type: functional
K562 = assay: Anticancer activity against human K562 cells assessed as cell doubling measured for 72 hrs by DAPI staining based analysis; type: functional
NCI-H358 = assay: Anticancer activity against human NCI-H358 cells assessed as cell doubling measured for 72 hrs by DAPI staining based analysis; type: functional
NCI-H596 = assay: Anticancer activity against human NCI-H596 cells assessed as cell doubling measured for 72 hrs by DAPI staining based analysis; type: functional
OVCAR-4 = assay: Anticancer activity against human OVCAR-4 cells assessed as cell doubling measured for 72 hrs by DAPI staining based analysis; type: functional
SCC-4 = assay: Anticancer activity against human SCC-4 cells assessed as cell doubling measured for 72 hrs by DAPI staining based analysis; type: functional
SF-268 = assay: Anticancer activity against human SF-268 cells assessed as cell doubling measured for 72 hrs by DAPI staining based analysis; type: functional
SK-N-DZ = assay: Anticancer activity against human SK-N-DZ cells assessed as cell doubling measured for 72 hrs by DAPI staining based analysis; type: functional
SNU-449 = assay: Anticancer activity against human SNU-449 cells assessed as cell doubling measured for 72 hrs by DAPI staining based analysis; type: functional
SR = assay: Anticancer activity against human SR cells assessed as cell doubling measured for 72 hrs by DAPI staining based analysis; type: functional
SW 962 = assay: Anticancer activity against human SW 962 cells assessed as cell doubling measured for 72 hrs by DAPI staining based analysis; type: functional
NCI-H1299 = assay: Antitumor activity against human NCI-H1299 cells in xenograft model assessed as difference between median time to endpoint time of treated versus control group at 62.5 mg/kg; type: functional
A549 = assay: Antitumor activity against human A549 cells in xenograft model assessed as tumor growth delay at 125 mg/kg relative to control; type: functional
NCI-H460 = assay: Antitumor activity against human NCI-H460 cells in xenograft model assessed as tumor growth delay at 125 mg/kg relative to control; type: functional

Centromere protein E, sequence (A0A8P0P634 whole entry): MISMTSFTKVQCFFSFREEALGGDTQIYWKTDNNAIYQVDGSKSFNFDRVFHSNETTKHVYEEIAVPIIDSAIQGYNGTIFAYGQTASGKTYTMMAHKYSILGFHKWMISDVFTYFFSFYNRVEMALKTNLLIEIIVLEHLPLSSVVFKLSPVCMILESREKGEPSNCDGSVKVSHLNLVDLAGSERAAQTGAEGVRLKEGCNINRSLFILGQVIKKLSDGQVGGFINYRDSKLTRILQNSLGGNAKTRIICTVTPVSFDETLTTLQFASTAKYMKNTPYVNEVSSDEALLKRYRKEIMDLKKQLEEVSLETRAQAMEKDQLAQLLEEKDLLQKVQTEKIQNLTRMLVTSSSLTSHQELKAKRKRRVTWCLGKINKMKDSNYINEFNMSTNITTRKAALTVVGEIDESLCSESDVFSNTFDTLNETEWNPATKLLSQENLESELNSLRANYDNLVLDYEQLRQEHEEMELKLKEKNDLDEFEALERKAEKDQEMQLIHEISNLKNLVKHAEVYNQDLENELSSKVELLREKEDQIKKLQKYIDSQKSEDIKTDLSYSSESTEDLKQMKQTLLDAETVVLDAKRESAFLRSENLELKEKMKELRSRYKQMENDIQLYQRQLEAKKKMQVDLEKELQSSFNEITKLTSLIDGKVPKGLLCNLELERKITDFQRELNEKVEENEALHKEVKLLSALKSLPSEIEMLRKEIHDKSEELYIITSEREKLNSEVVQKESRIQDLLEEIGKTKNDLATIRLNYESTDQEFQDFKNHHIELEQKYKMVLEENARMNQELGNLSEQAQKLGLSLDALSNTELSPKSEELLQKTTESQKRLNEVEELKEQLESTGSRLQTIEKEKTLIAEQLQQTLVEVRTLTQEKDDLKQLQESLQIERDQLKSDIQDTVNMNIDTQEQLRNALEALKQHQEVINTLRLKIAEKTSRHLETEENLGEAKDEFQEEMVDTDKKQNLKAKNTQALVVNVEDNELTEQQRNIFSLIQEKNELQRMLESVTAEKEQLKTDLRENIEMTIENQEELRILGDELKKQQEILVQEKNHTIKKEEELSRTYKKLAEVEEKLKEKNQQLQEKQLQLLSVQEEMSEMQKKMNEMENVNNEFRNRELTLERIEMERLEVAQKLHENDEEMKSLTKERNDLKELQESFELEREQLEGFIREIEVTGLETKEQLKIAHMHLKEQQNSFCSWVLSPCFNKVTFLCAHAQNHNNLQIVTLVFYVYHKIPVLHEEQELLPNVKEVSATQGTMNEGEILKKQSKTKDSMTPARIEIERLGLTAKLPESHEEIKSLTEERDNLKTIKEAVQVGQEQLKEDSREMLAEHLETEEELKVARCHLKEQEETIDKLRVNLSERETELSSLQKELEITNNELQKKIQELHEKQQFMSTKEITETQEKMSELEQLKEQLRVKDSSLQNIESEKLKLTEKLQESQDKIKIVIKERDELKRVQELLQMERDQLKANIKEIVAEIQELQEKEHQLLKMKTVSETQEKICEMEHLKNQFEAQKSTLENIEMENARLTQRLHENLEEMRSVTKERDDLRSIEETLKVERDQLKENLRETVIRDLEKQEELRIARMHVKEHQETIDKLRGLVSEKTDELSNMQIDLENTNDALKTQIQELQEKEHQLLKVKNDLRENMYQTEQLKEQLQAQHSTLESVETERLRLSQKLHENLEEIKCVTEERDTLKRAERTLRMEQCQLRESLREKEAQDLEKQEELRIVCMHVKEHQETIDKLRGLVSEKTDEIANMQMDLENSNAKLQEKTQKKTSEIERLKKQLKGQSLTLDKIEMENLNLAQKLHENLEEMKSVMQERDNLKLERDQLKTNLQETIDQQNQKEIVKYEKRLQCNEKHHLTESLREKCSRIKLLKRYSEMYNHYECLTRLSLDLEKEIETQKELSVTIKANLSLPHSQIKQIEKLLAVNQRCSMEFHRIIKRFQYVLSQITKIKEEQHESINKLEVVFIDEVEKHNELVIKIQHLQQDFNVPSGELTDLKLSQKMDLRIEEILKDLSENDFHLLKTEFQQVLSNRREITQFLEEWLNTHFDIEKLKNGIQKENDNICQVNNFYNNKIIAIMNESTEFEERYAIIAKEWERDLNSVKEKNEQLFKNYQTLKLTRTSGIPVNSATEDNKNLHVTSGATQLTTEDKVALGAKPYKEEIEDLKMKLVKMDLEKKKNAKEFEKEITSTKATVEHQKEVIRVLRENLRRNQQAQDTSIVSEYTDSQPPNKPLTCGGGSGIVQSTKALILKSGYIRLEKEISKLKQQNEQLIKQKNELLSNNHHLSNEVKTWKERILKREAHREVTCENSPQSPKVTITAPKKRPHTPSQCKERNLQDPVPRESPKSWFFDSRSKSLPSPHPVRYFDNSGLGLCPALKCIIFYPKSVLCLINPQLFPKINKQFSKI

CC(C)Oc1ccc(C(=O)N[C@H](CNC(=O)CN(C)C)Cc2ccc(-c3cn4cccc([C@H](C)O)c4n3)cc2)cc1Cl [GSK-923295A]
Ki (Centromere protein E): 1.6 nM | GI50 (BE(2)-C): 93 nM | GI50 [1]: 40 nM | GI50 (C3A): 54 nM | GI50 (COLO-320-HSR): 153 nM | GI50 (COLO 320DM): 306 nM | GI50 (CRO-AP2): 51 nM | GI50 (J82): 114 nM | GI50 [2]: 37 nM | GI50 (NCI-H187): 68 nM | GI50 (NCI-H209): 20 nM | GI50 (NCI-H2170): 25 nM | GI50 (OVCAR-8): 50 nM | GI50 (PC-3): 28 nM | GI50 (RD): 28 nM | GI50 (SCC-15): 63 nM | GI50 (SNB-19): 28 nM | GI50 (SNU-387): 32 nM | GI50 (ST486): 26 nM | GI50 (SW-403): 24 nM | GI50 (SW480): 33 nM | GI50 [3]: 26 nM | GI50 (U2OS): 45 nM | GI50 (UACC-257): 32 nM | Activity (G-402): 1.76 | Activity (HCC1143): 1.89 | Activity (HeLa): 2.83 | Activity (K562): 3.52 | Activity (NCI-H358): 2.07 | Activity (NCI-H596): 1.31 | Activity (OVCAR-4): 2.94 | Activity (SCC-4): 2.44 | Activity (SF-268): 2.13 | Activity (SK-N-DZ): 1.81 | Activity (SNU-449): 2.33 | Activity (SR): 2.84 | Activity (SW 962): 2.46 | Time (NCI-H1299): 3.3 days | Activity (A549): 73% | Activity (NCI-H460): 210%
